System: HEK-293T
Experiment: Multiplex assay against HEK293T;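 on Population Tubulin-Different-Phenotype (%): share of the cells with healthy nuclei that show this phenotype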
Assay type: toxicity, cell-based
Details: human
Method in brief: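 With compound added, live cells were imaged on a CQ1 microscope at 37°C and 5% CO2; staining with Hoechst33342, BioTracker Green Microtubule Cytoskeleton Dye, MitoTracker Red and Annexin V Alexa Fluor 680 had been done at seeding. The CellPathfinder machine-learning gating scheme split cells into Hoechst high-intensity objects or normal cells, normal cells into healthy, pyknosed or fragmented nuclei, and pyknosed cells into mitotic or apoptotic. The tubulin, mitochondrial-mass and membrane-permeability phenotypes are per cents of healthy-nucleus cells.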

[1] = 12 h, 1 µM, compound concentration 1 uM, replicate 1
[2] = 12 h, 1 µM, compound concentration 1 uM, replicate 2
[3] = 12 h, 10 µM, compound concentration 10 uM, replicate 1
[4] = 12 h, 10 µM, compound concentration 10 uM, replicate 2
[5] = 24 h, 1 µM, compound concentration 1 uM, replicate 1
[6] = 24 h, 1 µM, compound concentration 1 uM, replicate 2
[7] = 24 h, 10 µM, compound concentration 10 uM, replicate 1
[8] = 24 h, 10 µM, compound concentration 10 uM, replicate 2
[9] = 48 h, 1 µM, compound concentration 1 uM, replicate 1
[10] = 48 h, 1 µM, compound concentration 1 uM, replicate 2
[11] = 48 h, 10 µM, compound concentration 10 uM, replicate 1
[12] = 48 h, 10 µM, compound concentration 10 uM, replicate 2

## O=C1NC(=O)C(c2cnc3ccccn23)=C1c1cn2c3c(cc(F)cc13)CN(C(=O)N1CCCCC1)CC2 [LY-2090314]
[1]
  Population Apoptotic (%): 46%
  Population Fragmented Nuclei (%): 8%
  Population Healthy Nuclei (%): 18%
  Population Hoechst High Intensity Objects (%): 16%
  Population Membrane Permeable-Phenotype (%): 10%
  Population Mitochondria Different-Phenotype (%): 93%
  Population Mitotic Cells (%): 53%
  Population Normal (%): 83%
  Population Pyknosed Nuclei (%): 73%
  Population Tubulin-Different-Phenotype (%): 89%
  Total Cell Count: 191
[2]
  Population Apoptotic (%): 26%
  Population Fragmented Nuclei (%): 6%
  Population Healthy Nuclei (%): 31%
  Population Hoechst High Intensity Objects (%): 7%
  Population Membrane Permeable-Phenotype (%): 16%
  Population Mitochondria Different-Phenotype (%): 51%
  Population Mitotic Cells (%): 73%
  Population Normal (%): 92%
  Population Pyknosed Nuclei (%): 62%
  Population Tubulin-Different-Phenotype (%): 61%
  Total Cell Count: 210
[3]
  Population Apoptotic (%): 76%
  Population Fragmented Nuclei (%): 8%
  Population Healthy Nuclei (%): 18%
  Population Hoechst High Intensity Objects (%): 17%
  Population Membrane Permeable-Phenotype (%): 0%
  Population Mitochondria Different-Phenotype (%): 100%
  Population Mitotic Cells (%): 23%
  Population Normal (%): 82%
  Population Pyknosed Nuclei (%): 73%
  Population Tubulin-Different-Phenotype (%): 96%
  Total Cell Count: 186
[4]
  Population Apoptotic (%): 58%
  Population Fragmented Nuclei (%): 6%
  Population Healthy Nuclei (%): 5%
  Population Hoechst High Intensity Objects (%): 8%
  Population Membrane Permeable-Phenotype (%): 14%
  Population Mitochondria Different-Phenotype (%): 85%
  Population Mitotic Cells (%): 41%
  Population Normal (%): 91%
  Population Pyknosed Nuclei (%): 87%
  Population Tubulin-Different-Phenotype (%): 85%
  Total Cell Count: 135
[5]
  Population Apoptotic (%): 53%
  Population Fragmented Nuclei (%): 13%
  Population Healthy Nuclei (%): 26%
  Population Hoechst High Intensity Objects (%): 17%
  Population Membrane Permeable-Phenotype (%): 6%
  Population Mitochondria Different-Phenotype (%): 93%
  Population Mitotic Cells (%): 46%
  Population Normal (%): 82%
  Population Pyknosed Nuclei (%): 59%
  Population Tubulin-Different-Phenotype (%): 79%
  Total Cell Count: 198
[6]
  Population Apoptotic (%): 29%
  Population Fragmented Nuclei (%): 5%
  Population Healthy Nuclei (%): 44%
  Population Hoechst High Intensity Objects (%): 6%
  Population Membrane Permeable-Phenotype (%): 8%
  Population Mitochondria Different-Phenotype (%): 42%
  Population Mitotic Cells (%): 70%
  Population Normal (%): 93%
  Population Pyknosed Nuclei (%): 50%
  Population Tubulin-Different-Phenotype (%): 66%
  Total Cell Count: 256
[7]
  Population Apoptotic (%): 86%
  Population Healthy Nuclei (%): 38%
  Population Hoechst High Intensity Objects (%): 14%
  Population Membrane Permeable-Phenotype (%): 1%
  Population Mitotic Cells (%): 13%
  Population Normal (%): 85%
  Population Pyknosed Nuclei (%): 52%
  Total Cell Count: 187
[8]
  Population Apoptotic (%): 77%
  Population Fragmented Nuclei (%): 8%
  Population Healthy Nuclei (%): 30%
  Population Hoechst High Intensity Objects (%): 8%
  Population Membrane Permeable-Phenotype (%): 2%
  Population Mitochondria Different-Phenotype (%): 100%
  Population Mitotic Cells (%): 22%
  Population Normal (%): 91%
  Population Pyknosed Nuclei (%): 61%
  Population Tubulin-Different-Phenotype (%): 95%
  Total Cell Count: 148
[9]
  Population Apoptotic (%): 52%
  Population Fragmented Nuclei (%): 15%
  Population Healthy Nuclei (%): 39%
  Population Hoechst High Intensity Objects (%): 14%
  Population Membrane Permeable-Phenotype (%): 1%
  Population Mitochondria Different-Phenotype (%): 67%
  Population Mitotic Cells (%): 47%
  Population Normal (%): 85%
  Population Pyknosed Nuclei (%): 44%
  Population Tubulin-Different-Phenotype (%): 73%
  Total Cell Count: 230
[10]
  Population Apoptotic (%): 29%
  Population Fragmented Nuclei (%): 3%
  Population Healthy Nuclei (%): 68%
  Population Hoechst High Intensity Objects (%): 8%
  Population Membrane Permeable-Phenotype (%): 12%
  Population Mitochondria Different-Phenotype (%): 24%
  Population Mitotic Cells (%): 70%
  Population Normal (%): 91%
  Population Pyknosed Nuclei (%): 27%
  Population Tubulin-Different-Phenotype (%): 57%
  Total Cell Count: 309
[11]
  Population Apoptotic (%): 80%
  Population Fragmented Nuclei (%): 11%
  Population Hoechst High Intensity Objects (%): 12%
  Population Membrane Permeable-Phenotype (%): 0%
  Population Mitochondria Different-Phenotype (%): 99%
  Population Mitotic Cells (%): 19%
  Population Normal (%): 87%
  Population Pyknosed Nuclei (%): 23%
  Total Cell Count: 200
[12]
  Population Apoptotic (%): 78%
  Population Fragmented Nuclei (%): 7%
  Population Healthy Nuclei (%): 65%
  Population Hoechst High Intensity Objects (%): 5%
  Population Membrane Permeable-Phenotype (%): 5%
  Population Mitochondria Different-Phenotype (%): 95%
  Population Mitotic Cells (%): 21%
  Population Normal (%): 94%
  Population Pyknosed Nuclei (%): 27%
  Population Tubulin-Different-Phenotype (%): 97%
  Total Cell Count: 159

Reference: ChEMBL document CHEMBL4689842, “EUbOPEN Chemogenomics Library wave 1” (2021)
